In brackets after ≈: the same amount, converted by molar mass.
Legend:
Assay type in all cases: functional
Enterococcus faecalis = assay: Antibacterial activity against Enterococcus faecalis MGH-2 EF1-1
How it was run: (§1)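 MIC determined by broth microdilution following Clinical and Laboratory Standards Institute (formerly NCCLS) guidelines, across a panel of Gram-positive and fastidious Gram-negative organisms.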

Escherichia coli = assay: Antibacterial activity against Escherichia coli by transcription and translation assay
How it was run: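 Coupled in vitro transcription and translation system from Escherichia coli with a luciferase reporter; inhibition is read as loss of luciferase signal.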

Staphylococcus aureus = assay: Antibacterial activity against Staphylococcus aureus UC-76 SA-1; how it was run: as §1
Streptococcus pneumoniae = assay: Antibacterial activity against Streptococcus pneumoniae SVI SP-3; how it was run: as §1
Streptococcus pyogenes = assay: Antibacterial activity against Streptococcus pyogenes C-203; how it was run: as §1
Haemophilus influenzae = assay: Antibacterial activity against Haemophilus influenzae HI3542; conditions: HI-3542; how it was run: as §1
Moraxella catarrhalis = assay: Antibacterial activity against Moraxella catarrhalis BC-3531; how it was run: as §1

Row | MIC (Enterococcus faecalis) [µg/mL] | IC50 (Escherichia coli) [µM] | MIC (Staphylococcus aureus) [µg/mL] | MIC (Streptococcus pneumoniae) [µg/mL] | MIC (Streptococcus pyogenes) [µg/mL] | MIC (Haemophilus influenzae) [µg/mL] | MIC (Moraxella catarrhalis) [µg/mL] | Structure (SMILES)
1 | 2 (≈ 6.28 µM) | 9.3 | 2 (≈ 6.28 µM) | 1 (≈ 3.14 µM) | 1 (≈ 3.14 µM) | – | – | CC(=O)NC[C@H]1CN(c2cc(F)c3c(c2)CCCC=C3)C(=O)O1
2 | 1 (≈ 2.47 µM) | 1.7 | 1 (≈ 2.47 µM) | 0.5 (≈ 1.23 µM) | – | 16 (≈ 39.5 µM) | 8 (≈ 19.7 µM) | CC(=O)NC[C@H]1CN(c2ccc3c(c2)CCC/C(=C\c2ccncc2)C3=O)C(=O)O1
3 | 0.5 (≈ 0.989 µM) | 1.2 | 1 (≈ 1.98 µM) | 0.125 (≈ 0.247 µM) | – | 16 (≈ 31.6 µM) | 4 (≈ 7.91 µM) | CC(=O)NC[C@H]1CN(c2ccc3c(c2)CCC/C(=C\c2ccc(OCCCN(C)C)cc2)C3=O)C(=O)O1
4 | 0.5 (≈ 1.58 µM) | 3.9 | 1 (≈ 3.16 µM) | 0.5 (≈ 1.58 µM) | 0.5 (≈ 1.58 µM) | – | – | CC(=O)NC[C@H]1CN(c2ccc3c(c2)CCCCC3=O)C(=O)O1
5 | 8 (≈ 23.9 µM) | 8.9 | 16 (≈ 47.9 µM) | 4 (≈ 12 µM) | 8 (≈ 23.9 µM) | – | – | CC(=O)NC[C@H]1CN(c2ccc3c(c2F)CCCCC3=O)C(=O)O1
6 | 8 (≈ 24.2 µM) | 5.9 | 4 (≈ 12.1 µM) | 4 (≈ 12.1 µM) | 2 (≈ 6.05 µM) | – | – | CC(=O)NC[C@H]1CN(c2ccc3c(c2)CCCCCC3=O)C(=O)O1
7 | 0.5 (≈ 1.23 µM) | 1.6 | 1 (≈ 2.45 µM) | 0.25 (≈ 0.614 µM) | – | 16 (≈ 39.3 µM) | 4 (≈ 9.82 µM) | CC(=O)NC[C@H]1CN(c2ccc3c(c2)CCC/C(=C\c2cccn2C)C3=O)C(=O)O1
8 | > 64 | 8 | 64 (≈ 212 µM) | 8 (≈ 26.5 µM) | 2 (≈ 6.61 µM) | – | – | CC(=O)NC[C@H]1CN(c2ccc3c(c2)CCCCC3)C(=O)O1
9 | 0.25 (≈ 0.582 µM) | 1.7 | 0.5 (≈ 1.16 µM) | 0.25 (≈ 0.582 µM) | – | 32 (≈ 74.5 µM) | 2 (≈ 4.66 µM) | CC(=O)NC[C@H]1CN(c2ccc3c(c2)CCC/C(=C\c2cccc(C#N)c2)C3=O)C(=O)O1
10 | 64 (≈ 191 µM) | 90 | 64 (≈ 191 µM) | 32 (≈ 95.7 µM) | 32 (≈ 95.7 µM) | – | – | CC(=O)NC[C@H]1CN(c2cc3c(cc2F)C(=O)CCCC3)C(=O)O1
11 | 2 (≈ 7.24 µM) | 7.5 | 2 (≈ 7.24 µM) | 2 (≈ 7.24 µM) | 1 (≈ 3.62 µM) | – | – | CC(=O)NC[C@H]1CN(c2ccc(C(C)=O)cc2)C(=O)O1 [DUP-721]
12 | 16 (≈ 52.9 µM) | 4 | 32 (≈ 106 µM) | 8 (≈ 26.5 µM) | 16 (≈ 52.9 µM) | – | – | CC(=O)NC[C@H]1CN(c2ccc3c(c2)C(=O)CCC3)C(=O)O1
13 | 4 (≈ 12 µM) | 9.4 | 8 (≈ 23.9 µM) | 2 (≈ 5.98 µM) | 2 (≈ 5.98 µM) | – | – | CC(=O)NC[C@H]1CN(c2cc(F)c3c(c2)CCCCC3=O)C(=O)O1
14 | 1 (≈ 3.33 µM) | 1.3 | 1 (≈ 3.33 µM) | 0.5 (≈ 1.66 µM) | 0.5 (≈ 1.66 µM) | – | – | CC(=O)NC[C@H]1CN(c2ccc3c(c2)CCCC=C3)C(=O)O1
15 | 0.5 (≈ 1.22 µM) | 1.1 | 2 (≈ 4.87 µM) | 0.125 (≈ 0.305 µM) | – | 2 (≈ 4.87 µM) | 1 (≈ 2.44 µM) | CC(=O)NC[C@H]1CN(c2ccc3c(c2)CCC/C(=C\c2ccsc2)C3=O)C(=O)O1
16 | 8 (≈ 27.7 µM) | 21 | 8 (≈ 27.7 µM) | 2 (≈ 6.94 µM) | 2 (≈ 6.94 µM) | – | – | CC(=O)NC[C@H]1CN(c2ccc3c(c2)CCC3=O)C(=O)O1 [PNU-82965]
17 | 0.5 (≈ 1.04 µM) | 2.8 | 1 (≈ 2.07 µM) | 0.25 (≈ 0.518 µM) | – | 16 (≈ 33.2 µM) | 4 (≈ 8.29 µM) | CC(=O)NC[C@H]1CN(c2ccc3c(c2)CCC/C(=C\c2ccc(S(C)(=O)=O)cc2)C3=O)C(=O)O1
18 | 8 (≈ 25.2 µM) | 13 | 8 (≈ 25.2 µM) | 16 (≈ 50.4 µM) | 4 (≈ 12.6 µM) | – | – | CC(=O)NC[C@H]1CN(c2cnc3c(c2)CCCCC3=O)C(=O)O1
19 | 0.5 (≈ 1.11 µM) | 2.6 | 1 (≈ 2.23 µM) | 0.25 (≈ 0.557 µM) | – | 16 (≈ 35.7 µM) | 4 (≈ 8.92 µM) | CC(=O)NC[C@H]1CN(c2ccc3c(c2)CCC/C(=C\c2ccc(CCO)cc2)C3=O)C(=O)O1
20 | 2 (≈ 4.07 µM) | 1.5 | 2 (≈ 4.07 µM) | 0.25 (≈ 0.509 µM) | – | 32 (≈ 65.1 µM) | 8 (≈ 16.3 µM) | CC(=O)NC[C@H]1CN(c2ccc3c(c2)CCC/C(=C\c2ccc(OCCN(C)C)cc2)C3=O)C(=O)O1
21 | 0.5 (≈ 1.24 µM) | 2.7 | 1 (≈ 2.47 µM) | 0.25 (≈ 0.618 µM) | – | 16 (≈ 39.6 µM) | 4 (≈ 9.89 µM) | CC(=O)NC[C@H]1CN(c2ccc3c(c2)CCC/C(=C\c2ccccc2)C3=O)C(=O)O1
22 | 16 (≈ 45.4 µM) | 14 | 32 (≈ 90.8 µM) | 8 (≈ 22.7 µM) | 16 (≈ 45.4 µM) | – | – | CC(=O)NC[C@H]1CN(c2cc(F)c3c(c2F)CCCCC3=O)C(=O)O1
23 | 0.5 (≈ 1.19 µM) | 0.95 | 0.5 (≈ 1.19 µM) | 0.125 (≈ 0.297 µM) | – | 8 (≈ 19 µM) | 2 (≈ 4.76 µM) | CC(=O)NC[C@H]1CN(c2ccc3c(c2)CCC/C(=C\c2ccc(O)cc2)C3=O)C(=O)O1
24 | 0.5 (≈ 1.18 µM) | 2.7 | 0.5 (≈ 1.18 µM) | 0.25 (≈ 0.592 µM) | – | 2 (≈ 4.73 µM) | 2 (≈ 4.73 µM) | CC(=O)NC[C@H]1CN(c2ccc3c(c2)CCC/C(=C\c2ccc(F)cc2)C3=O)C(=O)O1

Row | Structure (SMILES) | MIC (Enterococcus faecalis) [µg/mL] | IC50 (Escherichia coli) [µM] | MIC (Staphylococcus aureus) [µg/mL] | MIC (Streptococcus pneumoniae) [µg/mL] | MIC (Streptococcus pyogenes) [µg/mL] | MIC (Haemophilus influenzae) [µg/mL] | MIC (Moraxella catarrhalis) [µg/mL]
25 | CC(=O)NC[C@H]1CN(c2ccc(N3CCOCC3)c(F)c2)C(=O)O1 [LINEZOLID] | – | 3.3 | – | – | 1 (≈ 2.96 µM) | 16 (≈ 47.4 µM) | –

Source: ChEMBL document CHEMBL1137280, “Synthesis and structure-activity studies of novel benzocycloheptanone oxazolidinone antibacterial agents” (Bioorg Med Chem Lett, 2006)
